Hits are enriched below; roughly 1.8% of the tested compounds scored in any of these assays.
MsrA inhibitor – bovine MsrA enzyme inhibitors, primary screen, biochemical, absorbance, HTS; actives 0.75% (n = 360,000); inhibition, % at 15.5 µM; Methionine sulfoxide reductase A (Bos taurus); purified bovine MsrA, absorbance read-out; AID 651718, 2012;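 further: 0% = vehicle wells with enzyme and 100% = reference inhibitor wells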
DAGLB inhibitor – DAGLB lipase inhibitors, primary screen, biochemical, fluorescence, HTS; HEK293T DAGLB membrane lysate, EnzChek fluorogenic substrate; inhibition, % at 5.17 µM; actives 0.059% (n = 340,000); AID 504411, 2011; in the data active means inhibition above about 34%;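 further: 0% = enzyme with vehicle and 100% = wells lacking enzyme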
Target sequence (Q8NCG7 whole entry, looked up): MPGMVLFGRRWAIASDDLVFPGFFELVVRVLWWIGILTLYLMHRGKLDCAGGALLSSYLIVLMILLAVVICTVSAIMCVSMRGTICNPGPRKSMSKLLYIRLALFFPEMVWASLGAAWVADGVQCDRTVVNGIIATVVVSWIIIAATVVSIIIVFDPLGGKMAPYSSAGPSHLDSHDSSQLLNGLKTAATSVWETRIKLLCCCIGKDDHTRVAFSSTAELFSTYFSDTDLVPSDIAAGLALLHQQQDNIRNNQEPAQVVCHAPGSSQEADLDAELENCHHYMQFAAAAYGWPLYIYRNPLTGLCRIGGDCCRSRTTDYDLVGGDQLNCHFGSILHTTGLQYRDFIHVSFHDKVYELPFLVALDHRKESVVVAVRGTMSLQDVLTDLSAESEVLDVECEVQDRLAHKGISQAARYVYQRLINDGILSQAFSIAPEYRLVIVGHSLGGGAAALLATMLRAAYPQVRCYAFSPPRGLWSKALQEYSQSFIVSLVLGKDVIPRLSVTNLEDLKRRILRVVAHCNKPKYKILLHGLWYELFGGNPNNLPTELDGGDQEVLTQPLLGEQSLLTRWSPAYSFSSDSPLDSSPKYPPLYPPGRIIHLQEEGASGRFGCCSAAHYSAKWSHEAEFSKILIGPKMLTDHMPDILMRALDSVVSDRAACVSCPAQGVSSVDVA
MT1-MMP act inh – blockers of MT1-MMP proenzyme processing, primary screen, HT1080 RFP-PRO-GFP cells, GFP/RFP fluorescence. Matrix metalloproteinase-14 (Homo sapiens), P50281. GFP/RFP ratio fluorescence, overnight; percent of plate control window, DMSO zero. GFP/RFP ratio change, % at 20 µM. actives 0.061% (n = 360,000). AID 651647, 2012;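 active means GFP/RFP ratio change of at least 30% with cell ATP level not reduced by more than half and red fluorescence within 50% of control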
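system = RFP-PRO-GFP reporter HT1080 cells | dosing = 20 µM single dose, 1% DMSO | timing = overnight cell settling, then overnight compound exposure, 37 °C, 5% CO2 | read-out basis = GFP/RFP fluorescence ratio | controls = DMSO and RFP-L50D-GFP cell wells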
SKN-1 inh – suppressors of acrylamide-induced Pgst-4::GFP reporter in worms, primary screen, SKN-1 inhibitor project, whole organism, uHTS, GFP/RFP fluorescence ratio, strain VP596; C. elegans VP596 Pgst-4::GFP/RFP ratio, 24 h; inhibition, % at 21.8 µM; actives 0.49% (n = 360,000);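 active means interference check ratio from 0.5 to 1.5 plus GFP to RFP signal ratio inhibition reaching or exceeding a fixed threshold, cut at about 30% in these data, passing the limit was not always enough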
MsrA act – bovine MsrA enzyme activators, primary screen, biochemical, absorbance, HTS; purified bovine MsrA, absorbance read-out; activation, % at 10.6 µM; Methionine sulfoxide reductase A (Bos taurus); actives 0.3% (n = 360,000); in the data active means activation above about 7.5%;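 further: 0% = vehicle and 100% = reference activator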
beta cell repl – inducers of MIN6 beta-cell proliferation, primary screen, ATP luminescence, uHTS; MIN6 cells proliferation, ATPlite luminescence, 48 h; cells starved in 0.2% serum; 100% = growth in 10% serum; actives 0.29% (n = 330,000); proliferation, % at 10 µM;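 active means compounds whose signal lies at least 3.5 SD above the mean of all wells on their plate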;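 further: 0% = DMSO-treated cells in low-serum medium and 100% = 10% serum control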
MsrA inh confirm – bovine MsrA inhibitors, retest, confirmation, biochemical, absorbance, HTS; purified bovine MsrA, absorbance read-out; actives 41% (n = 2,300); AID 651822, 2012; shares compounds with MsrA inhibitor; inhibition, % at 15.5 µM;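 further: coupled to thioredoxin reductase with NADPH and selenocystamine and DMSO as substrate; 0% = vehicle only and 100% = full effect of reference inhibitor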
* = called active by the depositor; · = no result given. Unless noted, no stated cut-off is given here; in the data, active means inhibition above about 4.5%; inactive means the rest.

SMILES | MsrA inhibitor | DAGLB inhibitor | MT1-MMP act inh | SKN-1 inh | MsrA act | beta cell repl | MsrA inh confirm
Cc1nnc(NC(=O)CSc2nnc(CC(=O)Nc3ccccc3Cl)n2C)s1 | 1.2 | -0.8 | 1.3 | -2.4 | -8.1 | 0.0 | ·
CCN(CC)CCN(Cc1cc2ccc(C)cc2[nH]c1=O)C(=O)Nc1ccc(Cl)cc1 | -1.6 | -1.4 | -0.3 | 5.3 | -2.0 | -5.6 | ·
CC(=O)NS(=O)(=O)c1ccc(NC(=O)/C=C/c2ccco2)cc1 | 6.0* | -0.7 | -2.3 | -6.8 | -7.0 | -3.0 | 7.2*
Cc1onc(-c2ccccc2)c1C(=O)N/N=C/c1ccc(O)c([N+](=O)[O-])c1 | 5.5* | 5.3 | 8.3 | 5.5 | -7.2 | 2.8 | 4.2
Cc1c(C(=O)N2CCCC2)sc(NC(=O)c2ccc(Cl)cc2)c1C#N | 0.2 | 1.4 | -3.2 | -22.2 | -3.6 | -2.7 | ·
O=c1[nH]c(-[n+]2ccc3ccccc3c2)c(/C=N/N=C(\[O-])c2ccccc2)s1 | 2.6 | 3.7 | -12.2 | 3.4 | -3.2 | 0.5 | ·
CCN(Cc1ccncc1)C(=O)c1ccc2c(c1)S(=O)(=O)c1ccccc1C2=O | -0.4 | -1.2 | -3.1 | 1.4 | -15.6 | 0.4 | ·
O=C(CCCN1C(=O)c2cccc3cccc(c23)C1=O)N1CCN(c2ccccc2O)CC1 | 5.1* | 0.4 | -1.7 | 8.5 | 2.4 | -1.0 | 1.7
COc1ccccc1/C=C/C1=NC(=C\C=C/c2ccccc2)/C(=O)O1 | 6.4* | 10.8 | -3.9 | -1.3 | -5.9 | -2.5 | 1.7
CSc1c(N(C)C)c(=O)c1=S | 5.2* | · | · | · | · | · | 3.9
NNC(=O)c1ccc(CN2CCCCC2)o1 | 0.6 | 1.2 | 5.5 | 7.2 | -3.0 | -2.0 | ·
CCOC(=O)/C(C#N)=C/Nc1ccccc1OC | 12.3* | -9.5 | -2.5 | -1.5 | -17.4 | -1.9 | 12.4*
COc1ccc(S(=O)(=O)Oc2cccc(/C=N/N=C3/NC(=O)C(CC(=O)O)S3)c2)cc1 (stereo not drawn) | 5.2* | 5.3 | 2.6 | -7.6 | -2.5 | -4.7 | 1.7
Cc1ccc2oc(-c3ccco3)cc(=O)c2c1 | 7.7* | -1.6 | -1.6 | 28.1 | -5.7 | -4.1 | 5.4*
COc1ccccc1-n1c(=O)c2c3c(sc2n2c(=S)[nH]nc12)CCC3 | 0.4 | 2.9 | -4.8 | -1.9 | -4.4 | 0.6 | ·
COC(=O)COc1ccc(/C=N/NC(=O)c2ccc(N(Cc3ccccc3)S(C)(=O)=O)cc2)cc1 | 2.0 | 1.8 | 6.2 | 4.5 | -3.0 | -5.1 | ·
Cc1[nH]c2ccccc2c1C(=O)C(C)OC(=O)C1CCC1 (stereo not drawn) | -0.1 | -3.0 | 3.2 | -34.6 | -3.8 | -2.1 | ·
CCS(=O)(=O)CCSc1nc2ccccc2o1 | 6.1* | 4.2 | 8.2 | -7.3 | -2.0 | -1.1 | 4.3
CCN(CC)c1ccc(/C=N/Nc2nn[nH]n2)cc1 | 6.4* | -2.7 | 0.6 | -6.5 | -9.8 | -6.0 | 3.9
COc1ccc(OC)c(CNS(=O)(=O)c2ccccc2Br)c1 | 0.3 | · | · | · | · | · | ·
CC(C)n1cc(/C=N/Nc2ccc(C(=O)O)cc2)c2ccccc21 | 5.5* | 1.7 | 4.5 | 1.5 | -2.1 | -2.3 | 4.2
O=C(NCc1ccccc1)c1ccc(=O)oc1 | 7.5* | -4.8 | 1.3 | -4.9 | -10.8 | -1.2 | 6.2*
COc1ccc2oc(C(F)(F)C(F)(F)F)cc(=O)c2c1 | 1.6 | 0.7 | 6.1 | 14.2 | -2.1 | -1.1 | ·
c1ccc(CSc2nnc(-c3cccnc3)o2)cc1 | -0.7 | 2.0 | -6.3 | -2.3 | -9.8 | -0.5 | ·
O=C(N[C@H](Cc1ccccc1)C(=O)NCc1ccco1)[C@H]1O[C@@H](n2ccc(=O)[nH]c2=O)[C@H](O)[C@@H]1O | 0.2 | · | · | · | · | · | ·
SMILES | MsrA inhibitor | DAGLB inhibitor | MT1-MMP act inh | SKN-1 inh | MsrA act | beta cell repl | MsrA inh confirm
CCCOc1c(OC)cccc1C1CC(=O)Nc2cc3c(cc21)OCO3 (stereo not drawn) | 5.1* | 2.6 | -4.6 | 6.9 | -3.7 | -2.6 | 4.7*
O=C1/C(=C/c2ccc(F)c(F)c2)CSc2sccc21 | -0.8 | -3.3 | -4.1 | 14.9 | -3.4 | -3.6 | ·
c1ccc2c(-c3csc(-c4ccncc4)n3)c[nH]c2c1 | 0.6 | -0.3 | -7.4 | 19.8 | -2.2 | -4.2 | ·
CCOC(=O)/C(C#N)=C/Nc1ccsc1C(C)=O | 13.7* | 0.7 | -3.0 | 1.9 | -7.9 | -1.8 | 7.2*
CCOC(=O)C(C)Oc1cccc2c(=O)n(CC(=O)Nc3ccc(OCC)cc3)ccc12 (stereo not drawn) | 1.1 | -2.7 | -5.6 | -0.8 | -6.7 | -2.4 | ·
CCC(CC)NC(=O)COn1nnc2ccc(S(=O)(=O)N3CCOCC3)cc21 | 0.0 | -1.0 | 3.5 | -5.6 | -0.6 | 1.2 | ·
O=C(Oc1ccc2c(-c3ccccc3)cc(=O)oc2c1)c1cccs1 | -0.7 | -6.7 | -10.5 | -1.9 | -2.0 | -4.6 | ·
CN(C)S(=O)(=O)c1ccc2c(c1)C(=NNC(N)=O)c1cc(S(=O)(=O)N(C)C)ccc1-2 | 0.1 | -3.5 | 0.2 | -16.3 | -4.0 | 0.1 | ·
CCCC(C(=O)Nc1nccs1)c1ccccc1 (stereo not drawn) | 21.4* | 2.5 | 0.1 | -27.3 | -3.0 | -1.0 | 0.0
C(=N\Nc1ncnc2sc3c(c12)CCC3)/c1cccs1 | 3.7 | 4.5 | -13.9 | 94.4 | -8.8 | -5.8 | ·
CC(C)C[C@@H]1COc2cccc(NCCO)c2S(=O)(=O)N1 | -0.6 | · | · | · | · | · | ·
Cc1[nH]n(-c2ccc([N+](=O)[O-])cc2)c(=O)c1C=NCC1CCCO1 (stereo not drawn) | 6.8* | · | 1.5 | 4.8 | -10.3 | -2.6 | 5.3*
O=C(CN1C(=O)S/C(=C/C=C/c2ccccc2)C1=O)Nc1ccc(C(=O)O)cc1 | 5.3* | 3.2 | -2.9 | -1.1 | -4.2 | -1.3 | 5.8*
Cc1ccc2nc(-c3ccc(SCC(=O)O)nc3)[nH]c2c1 | 8.9* | 0.6 | -2.0 | 9.9 | -12.7 | -3.8 | 4.7*
Fc1ccccc1-c1csc(-c2cccnc2)n1 | -0.4 | -12.8 | · | 25.4 | -12.8 | 0.0 | ·
CCOc1cc(/C=N/N=C2/NC(=O)C(CC(=O)O)S2)ccc1OCc1ccccc1Cl (stereo not drawn) | 6.8* | 6.1 | 1.4 | 3.4 | -4.2 | -3.4 | 4.8*

Bioassay records: PubChem, several laboratories
